Assay results as given in ChEMBL document CHEMBL4017544 (J Med Chem, 2017).
Activity calls are given as the source filed them. The rule behind the calls is not given here.

Experiments:
[1] = system: Mus musculus; assay: Renoprotective activity in db/db mouse assessed as reduction in loss of foot processes at 0.65 mg/kg, ip administered trice per week for 12 consecutive weeks measured at 11 weeks post dose by TEM microscopic analysis; format: functional, organism-based
Outline: (§1)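 Male db/db mice (8 weeks old) were dosed i.p. three times weekly for 12 weeks in 5% Tween-80/0.9% saline, n = 6. Kidney tissue was fixed in 3% glutaraldehyde, cut into 80 nm ultrathin sections and examined by TEM. GBM thickness was measured at 30 random locations from three sections per kidney and averaged per mouse.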

[2] = Drug level in Sprague-Dawley rat kidney at 20 mg/kg, ip measured at 90 mins by LC-MS/MS analysis; format: ADME, organism-based; details: read-out: Drug uptake
Outline: (§2)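 Rats given a single ip injection, 20 mg/kg (0.04 mmol) of CDDO-Me or 30 mg/kg (0.04 mmol) of the prodrug; heart, kidney and liver collected over time; parent compound and liberated CDDO-Me measured by LC-MS/MS.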

[3] = system: Mus musculus; assay: Renoprotective activity in db/db mouse assessed as reduction of fibrosis in glomeruli at 0.65 mg/kg, ip administered trice per week for 12 consecutive weeks measured at 11 weeks post dose by H/E-staining based microscopic analysis; format: functional, organism-based
Outline: (§3)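 Male db/db mice, 8 weeks old, were randomized and dosed i.p. three times weekly for 12 weeks (vehicle: 5% Tween-80 in 0.9% saline; n = 6 per group). Kidneys were fixed in 4% PFA and paraffin-embedded. 5 μm sections were stained with HE, PAS or Masson's trichrome and examined at ×400.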

[4] = system: Mus musculus; assay: Renoprotective activity in db/db mouse assessed as reduction in mesangial expansion at 0.65 mg/kg, ip administered trice per week for 12 consecutive weeks measured at 11 weeks post dose by TEM microscopic analysis; format: functional, organism-based; outline: as §1
[5] = system: Mus musculus; assay: Anti-diabetic nephropathic activity in db/db mouse assessed as reduction in urinary albumin at 0.65 mg/kg, ip administered trice per week for 12 consecutive weeks measured at 24 hrs post 11 week administration; format: functional, organism-based
Outline: (§4)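 Male db/db mice, 8 weeks old, randomized; ip vehicle (5% Tween-80 in 0.9% saline) or drug three times weekly for 12 weeks, n = 6 per group. After 11 weeks, 24 h urine collected for volume, albumin and creatinine, with UACR calculated; blood then sampled for plasma BUN and uric acid. Mean ± SD, one-way ANOVA with Tukey test.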

[6] = target: Kelch-like ECH-associated protein 1 (Homo sapiens) (UniProt Q14145); assay: Inhibition of Keap1/Nrf2 (unknown origin) interaction transfected in HEK293 cells assessed as increase in nuclear to cytosolic Nfr2 ratio at 200 to 1000 nM after 48 hrs by Western blot analysis; format: cell-based
Outline: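 HEK293 cells grown in high-glucose DMEM with 10% FBS were treated in triplicate at 200 or 1000 nM for 48 h. Nuclear and cytosolic Nrf2, HO-1 and cytoplasmic NQO1 were measured by western blot with specific antibodies, with TBP and β-actin among the probed proteins. The nuclear/cytosolic Nrf2 ratio was derived from these blots. Three independent experiments, mean ± SD.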

[7] = system: Mus musculus; assay: Anti-diabetic nephropathic activity in db/db mouse assessed as reduction in plasma urea nitrogen levels at 0.65 mg/kg, ip administered trice per week for 12 consecutive weeks measured 11 weeks post dose; format: functional, organism-based; outline: as §4
[8] = system: Mus musculus; assay: Anti-diabetic nephropathic activity in db/db mouse assessed as reduction in plasma creatinine levels at 0.65 mg/kg, ip administered trice per week for 12 consecutive weeks measured at 11 weeks post dose; format: functional, organism-based
[9] = system: Mus musculus; assay: Anti-diabetic nephropathic activity in db/db mouse assessed as reduction in 24 hr urine volume at 0.65 mg/kg, ip administered trice per week for 12 consecutive weeks measured at 11 weeks post dose; format: functional, organism-based; outline: as §4
[10] = system: Mus musculus; assay: Anti-diabetic nephropathic activity in db/db mouse assessed as reduction in plasma uric acid levels at 1 to 2 mg/kg, ip administered thrice per week for 12 consecutive weeks measured at 11 weeks post dose; format: functional, organism-based; outline: as §4
[11] = system: Mus musculus; assay: Renoprotective activity in db/db mouse assessed as reduction in thickening of capillary walls in glomeruli at 1 to 2 mg/kg, ip administered trice per week for 12 consecutive weeks measured at 11 weeks post dose by H/E-staining based microscopic analysis; format: functional, organism-based; outline: as §3
[12] = Drug level in Sprague-Dawley rat kidney at 30 mg/kg, ip measured at 10 mins by LC-MS/MS analysis; format: ADME, organism-based; details: read-out: Drug uptake; outline: as §2
[13] = Drug level in Sprague-Dawley rat heart at 30 mg/kg, ip measured at 90 mins by LC-MS/MS analysis; format: ADME, organism-based; details: read-out: Drug uptake; outline: as §2
[14] = system: Mus musculus; assay: Renoprotective activity in db/db mouse assessed as reduction in glomerular basement thickening at 1 to 2 mg/kg, ip administered trice per week for 12 consecutive weeks measured at 11 weeks post dose by TEM microscopic analysis; format: functional, organism-based; outline: as §1
[15] = Drug level in Sprague-Dawley rat liver at 30 mg/kg, ip measured at 90 mins by LC-MS/MS analysis; format: ADME, organism-based; details: read-out: Drug uptake; outline: as §2
[16] = system: Kidney; assay: In vivo drug metabolism in Sprague-Dawley rat assessed as CDDO-Me formation in kidney at 30 mg/kg, ip measured at 30 mins by LC-MS/MS analysis; format: ADME, organism-based; details: 0.5 h; outline: as §2
[17] = target: Voltage-gated inwardly rectifying potassium channel KCNH2 (Homo sapiens, UniProt Q12809); assay: Inhibition of human ERG expressed in CHO cells at -80 mV holding potential by patch clamp assay; format: cell-based
Voltage-gated inwardly rectifying potassium channel KCNH2, sequence (Q12809 whole entry): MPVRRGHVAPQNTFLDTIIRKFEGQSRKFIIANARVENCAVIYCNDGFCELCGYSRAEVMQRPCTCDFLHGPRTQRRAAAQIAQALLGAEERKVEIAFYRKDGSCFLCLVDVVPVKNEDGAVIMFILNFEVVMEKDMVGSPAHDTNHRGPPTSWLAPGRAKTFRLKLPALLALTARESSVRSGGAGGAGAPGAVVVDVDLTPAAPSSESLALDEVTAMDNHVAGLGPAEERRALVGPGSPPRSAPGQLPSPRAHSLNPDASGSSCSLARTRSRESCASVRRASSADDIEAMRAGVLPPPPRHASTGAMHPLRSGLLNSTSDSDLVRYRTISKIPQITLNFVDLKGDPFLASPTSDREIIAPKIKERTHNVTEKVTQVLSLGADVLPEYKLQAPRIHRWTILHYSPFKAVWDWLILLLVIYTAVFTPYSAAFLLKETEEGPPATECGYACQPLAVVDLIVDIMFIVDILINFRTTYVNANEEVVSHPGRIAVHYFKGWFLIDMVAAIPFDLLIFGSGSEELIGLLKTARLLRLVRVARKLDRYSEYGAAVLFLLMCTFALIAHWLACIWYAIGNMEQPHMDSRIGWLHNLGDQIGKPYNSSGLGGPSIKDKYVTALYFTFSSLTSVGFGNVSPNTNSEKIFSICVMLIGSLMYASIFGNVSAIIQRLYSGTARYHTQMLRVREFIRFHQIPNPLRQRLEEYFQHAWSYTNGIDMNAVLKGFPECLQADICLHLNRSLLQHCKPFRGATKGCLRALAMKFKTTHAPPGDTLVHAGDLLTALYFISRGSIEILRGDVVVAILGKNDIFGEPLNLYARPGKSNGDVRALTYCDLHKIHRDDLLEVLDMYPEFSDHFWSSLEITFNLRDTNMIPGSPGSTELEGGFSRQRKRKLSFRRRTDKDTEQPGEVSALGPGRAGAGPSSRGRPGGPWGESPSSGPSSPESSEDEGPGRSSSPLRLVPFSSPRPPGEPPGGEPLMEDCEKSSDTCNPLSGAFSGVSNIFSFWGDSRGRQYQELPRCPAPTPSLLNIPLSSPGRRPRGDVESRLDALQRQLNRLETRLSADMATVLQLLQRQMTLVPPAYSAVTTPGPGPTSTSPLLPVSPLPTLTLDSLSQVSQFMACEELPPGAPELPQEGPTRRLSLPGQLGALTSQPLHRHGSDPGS

Kelch-like ECH-associated protein 1 (Homo sapiens), sequence (Q14145 whole entry): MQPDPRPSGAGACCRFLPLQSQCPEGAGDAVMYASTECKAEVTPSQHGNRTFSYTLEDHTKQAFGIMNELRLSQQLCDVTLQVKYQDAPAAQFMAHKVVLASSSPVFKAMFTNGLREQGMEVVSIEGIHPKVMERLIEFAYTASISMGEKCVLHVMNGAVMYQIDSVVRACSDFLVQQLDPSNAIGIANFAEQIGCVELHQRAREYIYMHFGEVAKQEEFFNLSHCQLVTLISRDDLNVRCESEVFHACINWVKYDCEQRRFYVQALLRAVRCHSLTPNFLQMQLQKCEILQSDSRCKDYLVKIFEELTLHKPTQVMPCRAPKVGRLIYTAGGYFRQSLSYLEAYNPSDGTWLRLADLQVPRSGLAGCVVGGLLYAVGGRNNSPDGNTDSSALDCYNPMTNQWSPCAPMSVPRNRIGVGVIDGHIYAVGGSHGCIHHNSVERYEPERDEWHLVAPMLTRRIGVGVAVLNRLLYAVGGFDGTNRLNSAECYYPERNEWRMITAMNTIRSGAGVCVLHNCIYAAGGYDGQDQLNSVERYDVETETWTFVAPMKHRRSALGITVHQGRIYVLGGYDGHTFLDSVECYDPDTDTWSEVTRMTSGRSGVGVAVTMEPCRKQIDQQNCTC

| SMILES | Activity [1] | concentration at 1.5 h [2] | Activity [3] | Activity [4] | Activity [5] | inhibition [6] | Activity [7] | Activity [8] | Activity [9] | Activity [10] | Activity [11] | concentration at 10 min [12] | concentration at 1.5 h [13] | Activity [14] | concentration at 1.5 h [15] | Drug metabolism [16] | IC50 [17] |
| --- | --- | --- | --- | --- | --- | --- | --- | --- | --- | --- | --- | --- | --- | --- | --- | --- | --- |
| COC(=O)[C@]12CCC(C)(C)C[C@H]1[C@H]1C(=O)C=C3[C@@]4(C)C=C(C#N)C(=O)C(C)(C)[C@@H]4CC[C@@]3(C)[C@]1(C)CC2 [BARDOXOLONE METHYL] | Active | 4520 ng/g | Active | Active | Active | Active | Active | Active | Active | – | – | – | – | – | – | – | – |
| COC(=O)[C@@H](N)CCC(=O)Nc1ccc(COC2=C(C#N)[C@H](O)[C@]3(C)C4=CC(=O)[C@@H]5[C@@H]6CC(C)(C)CC[C@]6(C(=O)OC)CC[C@@]5(C)[C@]4(C)CC[C@H]3C2(C)C)cc1 | – | – | – | – | – | – | – | – | – | Active | Active | 1230 ng/g | 1310 ng/g | Active | 6040 ng/g | 0.09 µg/g | > 200 µM |
